In the EternaBench riboswitch data:

System: MS2 coat protein
Assay: apparent Kd, MS2 coat protein; higher = weaker binding; RNA-MaP array; FMN 200 µM where present
How it was run: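 The apparent Kd is the median of filtered binding-curve fits, one per cluster, to green signal normalised to red-channel RNA signal and control-cluster median Fmax. The clusters were on Illumina sequencing chips, and stalled E. coli RNA polymerase had transcribed the designs on them. Titration used SNAP-549-labelled MS2 coat protein from 0.7 or 1.5 nM, doubling to 3 µM, without and then with constant ligand, in 100 mM Tris-HCl pH 7.5, 80 mM KCl, 4 mM MgCl2, BSA, DTT, yeast tRNA and Tween-20.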

[1] = designed as: OFF switch for flavin mononucleotide, no ligand
[2] = ligand present: flavin mononucleotide, designed as: OFF switch for flavin mononucleotide
[3] = designed as: ON switch for flavin mononucleotide, no ligand
[4] = ligand present: flavin mononucleotide, designed as: ON switch for flavin mononucleotide

| Sequence | apparent Kd [1] [nM] | apparent Kd [2] [nM] | apparent Kd [3] [nM] | apparent Kd [4] [nM] |
| --- | --- | --- | --- | --- |
| AGCACGAAAGUGCAACGAUGUAGCAGAAGGACAUGAGGAUCACCCAUGUAACGAGUAACUCGAAUGUAGGAUAUGCUACAUCGA | 25 | 157 | – | – |
| AGCAGACGAGGAUAUGAUAAAGAUCACAUGAGGAUCACCCAUGUAGCGUCGAUAGACGCAUCAGAAGGCGUCUGCU | 16.1 | 16.5 | – | – |
| AGCAUGCAGUAGGAUAUCGAUCCACAAUAUGAACGAGAAGGACUGACAUGAGGAUCACCCAUGUGCGUCCUAGG | 16.7 | 16.6 | – | – |
| AGCAUGCUAGGAUAUACGGGACAUUAGGGUUUGUCGUGUGGACAUGAGGAUCACCCAUGUAGAAGGAGCGUGCA | 54.4 | 228 | – | – |
| AGCAUGGUAGGAUAUACGGAACAUUAGGGUUUGUUGUGUGGACAUGAGGAUCACCCAUGUAGAAGGGCCGUGCA | 34 | 80.4 | – | – |
| AGCAUGUGAGGAUAUGCGGACUCCGGUAAAUCUGGAAUCCAGUAGAAGGCACAUGAGGAUCACCCAUGUGAUAA | 68.2 | 55.9 | – | – |
| AGCCACAGUUCAGGAUAUGCGGGCCGACUGGUAGCAGAAGGGAACAUGAGGAUCACCCAUGUAGGUCAUACGGGCUACGUCGAA | 11.6 | 45.6 | – | – |
| AGCCGAGUAGGAUAUGCAUACUUACAGGAAAGCUGUAUGGUACAUGAGGAUCACCCAUGUAGAAGGGCUCUGAA | 25 | 21.2 | – | – |
| AGCCUACAUGAGGAUCACCCAUGUCAGGAUAUCUCGCAACGUGUCAAGUUCACGUCGCAGAGAAGGGACUCGGG | 55.7 | 54 | – | – |
| AGCCUACAUGAGGAUCACCCAUGUCAGGAUAUCUCGCGACGUGUCGGGUUCACGUUGCAGAGAAGGGACUCGGG | 50.7 | 67.3 | – | – |
| AGCCUAGCAGGAUAUGCCCGGGAUAACAUGAGGAUCACCCAUGUGACUGAUUGAUAUCCUGCAGAAGGGCUAGGGA | 24.4 | 122 | – | – |
| AGCGAACAGGCUAACAUGAGGAUCACCCAUGUGGACUCAUGGUAGGAUAUCGGGAAGGAGGAAACCGAGAAGGGCCGGUGAGCC | – | – | 440 | 229 |
| AGCGGCGCGGACCACCGCAAAACCAGAAGGACAUGAGGAUCACCCAUGUAACAAAACAGGGCGGUGUAGGAUAUGGCAGACCCA | 10.8 | 9.16 | – | – |
| AGCGUACAAGCUAACAUGAGGAUCACCCAUGUGGACUCAUGCGAGGAUAUCGGGAAGGAGGAUUCCGAGAAGGUGCGGUGAGCC | – | – | 148 | 38.1 |
| AGCUAAAUGUCAGGAUAUGCCCGCCAGGUGGAAGCAGAAGGGACAUACCAGACAUGAGGAUCACCCAUGUAAACUGGGUAAGAA | – | – | 142 | 126 |
| AGCUACGUUUCGUAGCAGCUAGGUGAGGAUAUCCUUUUACAUGAGGAUCACCCAUGUUAGCCAUGGGAGAAGGCGCCUAGAAAG | – | – | 498 | 37.7 |
| AGCUACGUUUCGUAGCAGCUAGGUGAGGAUAUUCAAUUUUUCACAUGAGGAUCACCCAUGUAUGAAAAGAAGGCGCCUAGAAAG | – | – | 4.45 | 4.04 |
| AGCUACGUUUCGUAGCAGUGUCAUCGAGAAGGCCCUGACAUGAGGAUCACCCAUGUUGUUACAUGGGAGGAUAUCGAUGAUACC | – | – | 13.3 | 5.32 |
| AGCUACGUUUCGUAGCAGUGUCAUCGAGAAGGCUCAUUAACAUGAGGAUCACCCAUGUAUUCAUGGGAGGAUAUCGAUGAUACA | – | – | 131 | 9.22 |

| Sequence | apparent Kd [1] [nM] | apparent Kd [2] [nM] | apparent Kd [3] [nM] | apparent Kd [4] [nM] |
| --- | --- | --- | --- | --- |
| AGCUAGUCAGGAUAUACGAAAAUGUCAGAGGCUGUGAAGGGACAUGAGGAUCACCCAUGUAGAAGGGACUAGCA | 96.8 | 136 | – | – |
| AGCUAGUCAGGAUAUACGAACAUGUCGCCCGACGUGAAGGGACAUGAGGAUCACCCAUGUAGAAGGGACUAGCA | 135 | 348 | – | – |
| AGCUGUGGCCGAGGAUAUACAUCCUUUAUAACCGAUGAAUAUCAUCGGACAUGAGGAUCACCCAUGUAGAAGGCGGUCUCAGCA | 149 | 750 | – | – |
| AGCUGUGGCCGAGGAUAUCUAAAUUCUUAAAACGAAAUAUAAUCGAACAUGAGGAUCACCCAUGUAGAGAAGGCGGUCUCAGCA | 19.8 | 20.7 | – | – |
| AGCUGUGGCCGAGGAUAUCUACCUUCAAUAACCGAAAUAUAAUCGGACAUGAGGAUCACCCAUGUAGAGAAGGCGGUCUCAGCA | 14.8 | 96.2 | – | – |
| AGCUGUGGCCGAGGAUAUCUAUCCAAUAUAACCGAAAUAUAAUCGGACAUGAGGAUCACCCAUGUAGAGAAGGCGGUCUCAGCA | 19.8 | 25.5 | – | – |
| AGGCAAUCAGGAUAUACAUGAGGAUCACCCAUGUGUACAAAGCACAUCCGAUCUAGAUGUAGAAGGGAUAUGCA | 19.1 | 35.8 | – | – |
| AGGGAGUAAGGAUAUGCUGCUCGUCACUUGCGUGAUGAGUAGCAGAAGGUACAUGAGGAUCACCCAUGUAAAGA | 30 | 22.9 | – | – |
| AGGUAACAUGAGGAUCACCCAUGUCAGGAUAUCAUGAAGAGGAGAUUAGAGGAGAGGUUGAGAAGGGACUAUAU | 76 | 57.4 | – | – |
| AGGUACCAUGUUAGGAUAUCACUGACUAACGUCGCUGAGAAGGAACAUGAGGAUCACCCAUGUGCCGGGCUCUU | 20.9 | 50.8 | – | – |
| AGGUAUCCUGAGAAAUUUCUCCACAUGAGGAUCACCCAUGUAGAGGAUAUCGACGCUGUGCGGUUCGAGAAGGCUACACUAAAA | – | 15.3 | – | – |
| AGGUGACAUGAGGAUCACCCAUGUUGCAUAAAACAAGGAUAUGGGUGGCGGGAUCGCCAAUCAGAAGGUGUUCCGA | – | – | 44.1 | 36.9 |
| AGGUUUGGAGAGAAGGGCUAAUGGGUUUCGUUUGAGGUAUUCGCAACAUGAGGAUCACCCAUGUAGCAGGAUAUCUCAAAACUA | 4.88 | 7.95 | – | – |
| AGUAACAGAGGAUAUACUAUUUUAUGUGUUUGUUGUUUUGAACAUGAGGAUCACCCAUGUAGAAGGCUGAAUAA | 23.9 | 24.9 | – | – |
| AGUAACAGAGGAUAUACUGUUUUAUGUAUUUAUUAUUUUAAACAUGAGGAUCACCCAUGUAGAAGGCUGAAUAA | 20.6 | 20.3 | – | – |
| AGUAAGAUGCAGAAGGUGUCAGCGAGAGCUGUACAUGAGGAUCACCCAUGUUGUCGGUGACGACACAAGGAUAUGCAUCUUACA | – | – | 24.7 | 6.28 |
| AGUAAGAUGCAGAAGGUGUUAGCUAGAGCUACGACAUGAGGAUCACCCAUGUAAAACCGCCCGUACAAGGAUAUGCAUCUUACA | – | – | 6.12 | 5.54 |
| AGUACCAUGUAGAAGGGAUAUCUGAUUCAGAUAUCAGGAUAUACAUGAGGAUCACCCAUGUAAAUGUACUCCAGGAAACUGGAA | 18 | 48 | – | – |
| AGUACUACAGGAUAUACGAGGGAGGUCCACGUGACCCUUAUACAUGAGGAUCACCCAUGUAGAAGGGUAGUACA | 80.3 | 16.4 | – | – |

| Sequence | apparent Kd [1] [nM] | apparent Kd [2] [nM] | apparent Kd [3] [nM] | apparent Kd [4] [nM] |
| --- | --- | --- | --- | --- |
| AGUAGACAAGGAUAUACAUGAGGAUCACCCAUGUGUGAAGGCCAGGAGGCUCCUCCCUGUAGAAGGUGUCGAGU | 104 | 293 | – | – |
| AGUAGAUCAGGAUAUACGUAAAUGGUAAUUAUGUAACUUCAACAUGAGGAUCACCCAUGUAGAAGGGAUCUACA | 14.6 | 15.1 | – | – |
| AGUAUUGUAGGGUAUCCAACAUGAGGAUCACCCAUGUACCAGAGAAGGACCCGUGCAUUGCUCGGGUAGGAUAUCUGCGCAUCA | 19.4 | 172 | – | – |
| AGUCAGACAGGAUAUACGUGGAUGGAACACUUAUUUCCACUACAUGAGGAUCACCCAUGUAGAAGGGUCUGACA | 18.8 | 19.7 | – | – |
| AGUCAGAGCAGAGGAUAUAUACAUGAGGAUCACCCAUGUGACUGCCUAUGCUAGAAAUAGUAUGUAUAGAAGGCUGCUCUGACA | 752 | 483 | – | – |
| AGUCAUACAGGAUAUACAUGAGGAUCACCCAUGUAAAUCCUAAAUGGGUGAUCCUCAUGUAGAAGGGUAUGACA | 20.7 | 17.1 | – | – |
| AGUCCUGACGUCAGGAUAUCCGGCCAAUAGGCCAAGGAGAAGGGACAUGAGGAUCACCCAUGUGCUUGGGUCCG | 23.2 | 40.2 | – | – |
| AGUGACUACGUAGGAUAUUAAUUCAUGGACUACAUGAGGAUCACCCAUGUUUAUUUAACAUCAGCUAAGAAGGACGUGGUCACA | – | – | 16.6 | 8.5 |
| AGUGAUUGCUGUGUCAGUUCACAUGAGGAUCACCCAUGUAGCUAGGAUAUCCGCAGUUACUGCUAGGAGAAGGAGCAAGGUGGC | 8.6 | 12.1 | – | – |
| AGUGCGUAUGUGAGGAUAUGCUGGUCCUUGGAUCGGCAGAAGGCACAUGAGGAUCACCCAUGUGGUGUCGUACC | 244 | 34 | – | – |
| AGUGCUAUGUAGAAGGCAGAUCUGAUUCAGAUCUGAGGAUAUACAUGAGGAUCACCCAUGUUAUGCACCAGCACGAGAGUGCAC | 7.91 | 16.8 | – | – |
| AGUGUAUCCCUAGGAUAUGCACAUGAGGAUCACCCAUGUAAACCCGCGCAGGCUCUUCUCAUGUCGCAGAAGGAGGGACCCGGA | 311 | 39.6 | – | – |
| AGUGUCAUCGAGAAGGCCUCAACAUGAGGAUCACCCAUGUUGUAAUAUGGGAGGAUAUCGAUGAUACAGCUACGUUUCGUAGCG | – | – | 19.9 | 5.82 |
| AGUGUCAUCGAGAAGGCCUCAUGAACAUGAGGAUCACCCAUGUAAAAUGGGAGGAUAUCGAUGAUACAGCUACGUUUCGUAGCA | – | – | 74.4 | 28.5 |
| AGUGUCAUCGAGAAGGCCUCGACAUGAGGAUCACCCAUGUUGUUAUAUGGGAGGAUAUCGAUGAUACAGCUACGUUUCGUAGCA | – | – | 51.6 | 14.7 |
| AGUGUGGGAGGAUAUACAUGAGGAUCACCCAUGUGAGUUGGCUCACAUGCUACGCUUCGUAGAAGGCCCAAAGA | 88.8 | 290 | – | – |
| AGUGUGUGGCAGGAUAUGCAAUUUGUAAGUAUUGCAGAAGGGUCUACAUGAGGAUCACCCAUGUGUGCGGUUGA | 721 | 477 | – | – |
| AGUGUGUGGCAGGAUAUGCUGUUGAUUCGGGCAGCAGAAGGGUCUACAUGAGGAUCACCCAUGUAAGCGGUUGA | 257 | 413 | – | – |
